# Measurements reported in ChEMBL document CHEMBL5058577, “EUbOPEN Chemogenomics Library 2 (Multiplex)” (2022).
# Test system: U2OS
# Assay: Multiplex assay against U2OS
# Type: toxicity, cell-based
# Settings: human
# In short: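 Cells stained live at seeding with Hoechst33342, BioTracker Green Microtubule Cytoskeleton Dye, MitoTracker Red and Annexin V Alexa Fluor 680 were imaged on a CQ1 microscope at 37°C and 5% CO2 after compound addition. Their classification by CellPathfinder machine-learning gating ran from Hoechst high-intensity objects versus normal cells, to healthy, pyknosed or fragmented nuclei among normal cells, to mitotic or apoptotic among pyknosed cells. Tubulin, mitochondrial-mass and membrane-permeability phenotypes are per cents of healthy-nucleus cells.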
# [1] = 12 h, 1 µM, compound concentration 1 uM, replicate 1
# [2] = 12 h, 1 µM, compound concentration 1 uM, replicate 2
# [3] = 12 h, 10 µM, compound concentration 10 uM, replicate 1
# [4] = 12 h, 10 µM, compound concentration 10 uM, replicate 2
# [5] = 24 h, 1 µM, compound concentration 1 uM, replicate 1
# [6] = 24 h, 1 µM, compound concentration 1 uM, replicate 2
# [7] = 24 h, 10 µM, compound concentration 10 uM, replicate 1
# [8] = 24 h, 10 µM, compound concentration 10 uM, replicate 2
# [9] = 48 h, 1 µM, compound concentration 1 uM, replicate 1
# [10] = 48 h, 1 µM, compound concentration 1 uM, replicate 2
# [11] = 48 h, 10 µM, compound concentration 10 uM, replicate 1
# [12] = 48 h, 10 µM, compound concentration 10 uM, replicate 2
smiles,measurement,setting,value
Cc1ccc(OCC(O)C(C)NC(C)C)c2c1CCC2.Cl (stereo unspecified),Population Apoptotic (%),[1],63%
same,Population Fragmented Nuclei (%),[1],19%
same,Population Healthy Nuclei (%),[1],66%
same,Population Hoechst High Intensity Objects (%),[1],2%
same,Population Membrane Permeable-Phenotype (%),[1],8%
same,Population Mitochondria Different-Phenotype (%),[1],3%
same,Population Mitotic Cells (%),[1],36%
same,Population Normal (%),[1],97%
same,Population Pyknosed Nuclei (%),[1],13%
same,Population Tubulin-Different-Phenotype (%),[1],4%
same,Total Cell Count,[1],222
same,Population Apoptotic (%),[2],90%
same,Population Fragmented Nuclei (%),[2],11%
same,Population Healthy Nuclei (%),[2],79%
same,Population Hoechst High Intensity Objects (%),[2],1%
same,Population Membrane Permeable-Phenotype (%),[2],7%
same,Population Mitochondria Different-Phenotype (%),[2],2%
same,Population Mitotic Cells (%),[2],9%
same,Population Normal (%),[2],98%
same,Population Pyknosed Nuclei (%),[2],8%
same,Population Tubulin-Different-Phenotype (%),[2],2%
same,Total Cell Count,[2],129
same,Population Apoptotic (%),[3],61%
same,Population Fragmented Nuclei (%),[3],30%
same,Population Healthy Nuclei (%),[3],52%
same,Population Hoechst High Intensity Objects (%),[3],5%
same,Population Membrane Permeable-Phenotype (%),[3],14%
same,Population Mitochondria Different-Phenotype (%),[3],17%
same,Population Mitotic Cells (%),[3],38%
same,Population Normal (%),[3],94%
same,Population Pyknosed Nuclei (%),[3],16%
same,Population Tubulin-Different-Phenotype (%),[3],8%
same,Total Cell Count,[3],215
same,Population Apoptotic (%),[4],80%
same,Population Fragmented Nuclei (%),[4],11%
same,Population Healthy Nuclei (%),[4],81%
same,Population Hoechst High Intensity Objects (%),[4],0%
same,Population Membrane Permeable-Phenotype (%),[4],9%
same,Population Mitochondria Different-Phenotype (%),[4],22%
same,Population Mitotic Cells (%),[4],20%
same,Population Normal (%),[4],99%
same,Population Pyknosed Nuclei (%),[4],7%
same,Population Tubulin-Different-Phenotype (%),[4],9%
same,Total Cell Count,[4],137
same,Population Apoptotic (%),[5],88%
same,Population Fragmented Nuclei (%),[5],14%
same,Population Healthy Nuclei (%),[5],75%
same,Population Hoechst High Intensity Objects (%),[5],0%
same,Population Membrane Permeable-Phenotype (%),[5],5%
same,Population Mitochondria Different-Phenotype (%),[5],3%
same,Population Mitotic Cells (%),[5],11%
same,Population Normal (%),[5],100%
same,Population Pyknosed Nuclei (%),[5],10%
same,Population Tubulin-Different-Phenotype (%),[5],4%
same,Total Cell Count,[5],255
same,Population Apoptotic (%),[6],93%
same,Population Fragmented Nuclei (%),[6],15%
same,Population Healthy Nuclei (%),[6],73%
same,Population Hoechst High Intensity Objects (%),[6],1%
same,Population Membrane Permeable-Phenotype (%),[6],3%
same,Population Mitochondria Different-Phenotype (%),[6],5%
same,Population Mitotic Cells (%),[6],6%
same,Population Normal (%),[6],98%
same,Population Tubulin-Different-Phenotype (%),[6],0%
same,Total Cell Count,[6],155
same,Population Apoptotic (%),[7],82%
same,Population Fragmented Nuclei (%),[7],26%
same,Population Healthy Nuclei (%),[7],56%
same,Population Hoechst High Intensity Objects (%),[7],3%
same,Population Membrane Permeable-Phenotype (%),[7],10%
same,Population Mitochondria Different-Phenotype (%),[7],17%
same,Population Mitotic Cells (%),[7],17%
same,Population Normal (%),[7],96%
same,Population Pyknosed Nuclei (%),[7],17%
same,Population Tubulin-Different-Phenotype (%),[7],4%
same,Total Cell Count,[7],230
same,Population Apoptotic (%),[8],92%
same,Population Fragmented Nuclei (%),[8],14%
same,Population Healthy Nuclei (%),[8],77%
same,Population Hoechst High Intensity Objects (%),[8],2%
same,Population Membrane Permeable-Phenotype (%),[8],12%
same,Population Mitochondria Different-Phenotype (%),[8],11%
same,Population Mitotic Cells (%),[8],7%
same,Population Normal (%),[8],97%
same,Population Pyknosed Nuclei (%),[8],8%
same,Population Tubulin-Different-Phenotype (%),[8],6%
same,Total Cell Count,[8],172
same,Population Apoptotic (%),[9],88%
same,Population Fragmented Nuclei (%),[9],14%
same,Population Healthy Nuclei (%),[9],73%
same,Population Hoechst High Intensity Objects (%),[9],0%
same,Population Membrane Permeable-Phenotype (%),[9],6%
same,Population Mitochondria Different-Phenotype (%),[9],4%
same,Population Mitotic Cells (%),[9],11%
same,Population Normal (%),[9],99%
same,Population Pyknosed Nuclei (%),[9],12%
same,Population Tubulin-Different-Phenotype (%),[9],3%
same,Total Cell Count,[9],377
same,Population Apoptotic (%),[10],80%
same,Population Fragmented Nuclei (%),[10],20%
same,Population Healthy Nuclei (%),[10],69%
same,Population Hoechst High Intensity Objects (%),[10],2%
same,Population Membrane Permeable-Phenotype (%),[10],5%
same,Population Mitochondria Different-Phenotype (%),[10],3%
same,Population Mitotic Cells (%),[10],20%
same,Population Normal (%),[10],97%
same,Population Pyknosed Nuclei (%),[10],10%
same,Population Tubulin-Different-Phenotype (%),[10],2%
same,Total Cell Count,[10],202
same,Population Apoptotic (%),[11],82%
same,Population Fragmented Nuclei (%),[11],23%
same,Population Healthy Nuclei (%),[11],63%
same,Population Hoechst High Intensity Objects (%),[11],4%
same,Population Membrane Permeable-Phenotype (%),[11],12%
same,Population Mitochondria Different-Phenotype (%),[11],12%
same,Population Mitotic Cells (%),[11],17%
same,Population Normal (%),[11],95%
same,Population Pyknosed Nuclei (%),[11],13%
same,Population Tubulin-Different-Phenotype (%),[11],6%
same,Total Cell Count,[11],306
same,Population Apoptotic (%),[12],77%
same,Population Fragmented Nuclei (%),[12],15%
same,Population Healthy Nuclei (%),[12],73%
same,Population Hoechst High Intensity Objects (%),[12],0%
same,Population Membrane Permeable-Phenotype (%),[12],7%
same,Population Mitochondria Different-Phenotype (%),[12],4%
same,Population Mitotic Cells (%),[12],22%
same,Population Normal (%),[12],99%
same,Population Pyknosed Nuclei (%),[12],11%
same,Population Tubulin-Different-Phenotype (%),[12],3%
same,Total Cell Count,[12],246
